We go through 22 compounds from ChEMBL document CHEMBL2346537, “Phenylimino-2H-chromen-3-carboxamide derivatives as novel small molecule inhibitors of β-secretase (BACE1)” (Bioorg Med Chem, 2013).

For one data set, the target named is Beta-secretase 1 (Homo sapiens, UniProt P56817). In words: Inhibition of BACE1 (unknown origin) expressed in baculovirus expression system using Rh-EVNLDAEFK-Quencher as substrate after 90 mins by FRET assay.
The nature of data set [1]: Cytotoxicity against mouse Neuro2a cells expressing APP Swedish mutant assessed as cell viability at 5 uM after 24 hrs by MTT assay relative to control. The class given is cell-based, N2a. The following applies: read-out: Activity. In a few lines: (§1)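 N2a-APPswe cells seeded at 2 × 10⁵ cells/ml (8 × 10⁴/well), grown overnight at 37 °C, then dosed as in the Aβ assay (DMSO diluted in medium, final DMSO under 0.5%). MTT 0.5 mg/ml added for 4 h at 37 °C, formazan dissolved in DMSO, read at 570 nm with 655 nm background. Viability given as percent of untreated control. Average of 3–4 experiments ± SEM.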
(In general: Tetrazolium assays rely on reduction of a dye to a coloured formazan, in cell work by metabolically active cells.)

Data set [2] addresses Beta-secretase 1 (Mus musculus) (UniProt P56818). In words: Inhibition of BACE1 in mouse Neuro2a cells expressing APP Swedish mutant assessed as inhibition of amyloid beta (1 to 40) production at 5 uM after 24 hrs by sandwich ELISA relative to control. The format is cell-based. In a few lines:
(§2)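 N2a-APPswe cells seeded at 2 × 10⁵ cells/ml and incubated overnight at 37 °C. Medium replaced, compound in growth medium added (DMSO under 0.5%), incubated 24 h. Conditioned medium collected with 0.1 mM PMSF. Human Aβ1–40 measured by colorimetric sandwich ELISA at 450 nm. Percent inhibition relative to untreated cells, 2–3 experiments ± SEM.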

The target is the same in data set [3]. In words: Inhibition of BACE1 in mouse Neuro2a cells expressing APP Swedish mutant assessed as inhibition of amyloid beta (1 to 40) production at 10 uM after 24 hrs by sandwich ELISA relative to control. The format is cell-based. In a few lines: as §2
(In general: ELISA stands for enzyme-linked immunosorbent assay.)

A short description of data set [4]: Cytotoxicity against mouse Neuro2a cells expressing APP Swedish mutant assessed as cell viability at 10 uM after 24 hrs by MTT assay relative to control. The following applies: read-out: Activity. The format is cell-based, N2a. In a few lines:
as §1

Chain of Beta-secretase 1 (Mus musculus) (P56818 whole entry): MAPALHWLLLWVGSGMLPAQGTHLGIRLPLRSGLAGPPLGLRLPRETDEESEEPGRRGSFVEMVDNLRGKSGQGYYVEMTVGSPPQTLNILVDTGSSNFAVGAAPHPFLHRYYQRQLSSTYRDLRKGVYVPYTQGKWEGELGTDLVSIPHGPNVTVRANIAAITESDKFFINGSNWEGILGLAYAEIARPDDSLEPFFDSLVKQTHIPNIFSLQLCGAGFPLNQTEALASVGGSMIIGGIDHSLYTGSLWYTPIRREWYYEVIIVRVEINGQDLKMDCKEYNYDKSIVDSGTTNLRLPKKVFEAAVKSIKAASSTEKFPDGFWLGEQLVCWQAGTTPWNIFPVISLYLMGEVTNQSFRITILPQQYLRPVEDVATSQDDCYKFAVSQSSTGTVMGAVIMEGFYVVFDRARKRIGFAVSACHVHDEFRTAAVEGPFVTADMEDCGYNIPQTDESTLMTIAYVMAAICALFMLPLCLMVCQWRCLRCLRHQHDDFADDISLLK
Chain of Beta-secretase 1 (P56817 whole entry): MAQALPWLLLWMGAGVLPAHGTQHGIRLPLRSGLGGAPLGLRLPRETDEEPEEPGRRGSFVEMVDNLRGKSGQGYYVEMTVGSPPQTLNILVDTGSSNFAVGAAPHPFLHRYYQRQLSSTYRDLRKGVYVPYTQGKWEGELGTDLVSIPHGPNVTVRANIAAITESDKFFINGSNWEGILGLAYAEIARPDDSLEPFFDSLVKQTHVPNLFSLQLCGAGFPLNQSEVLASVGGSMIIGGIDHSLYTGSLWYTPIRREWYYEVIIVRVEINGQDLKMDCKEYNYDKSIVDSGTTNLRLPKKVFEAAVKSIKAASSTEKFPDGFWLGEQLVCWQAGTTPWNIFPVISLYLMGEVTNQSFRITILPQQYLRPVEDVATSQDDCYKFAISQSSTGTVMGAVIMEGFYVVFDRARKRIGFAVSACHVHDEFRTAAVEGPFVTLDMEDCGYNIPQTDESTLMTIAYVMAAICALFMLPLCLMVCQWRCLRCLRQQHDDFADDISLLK

As to `CC(C)(C)OC(=O)N1CCN(c2ccc(Br)cc2NC(=O)c2cc3ccccc3oc2=N)CC1`, the IC50 against Beta-secretase 1 is more than 10 µM.
In the case of `O=C(Nc1cc(Br)ccc1N1CCN(CCN2C(=O)c3ccccc3C2=O)CC1)c1cc2ccccc2o/c1=N\c1ccccc1`, the viability at 24 h, 5 µM in data set [1] stood at 108%. For the same compound, the inhibition turned out to be 13.6% in data set [2] and 39.4% in data set [3]. The IC50 on Beta-secretase 1 worked out at 0.098 µM. The viability at 24 h, 10 µM in data set [4] was found to be 96.5%.
On the same counts, the results for `O=C(Nc1cc(Br)ccc1N1CCN(Cc2ccccc2)CC1)c1cc2ccccc2o/c1=N\c1ccccc1` are 102%, 60.9%, 64.7%, 0.503 µM and 95%.
As for `O=C(Nc1cc(Br)ccc1N1CCN(C(=O)c2cccs2)CC1)c1cc2ccccc2o/c1=N\c1ccccc1`, inhibition at Beta-secretase 1 was half-maximal at 3.55 µM (IC50).
At Beta-secretase 1, `COc1cccc2cc(C(=O)Nc3cc(Br)ccc3N3CCN(Cc4ccccc4)CC3)/c(=N/c3ccccc3)oc12` yielded an IC50 of more than 10 µM.
In the case of `O=C(Nc1cc(Br)ccc1N1CCN(CCO)CC1)c1cc2ccccc2o/c1=N\c1ccccc1`, the viability at 24 h, 5 µM in data set [1] came to 105%. The inhibition in data set [2] was determined as 41.3%; in data set [3], 48.2%. Moreover, on Beta-secretase 1, 0.849 µM corresponded to half-maximal inhibition (IC50). Further, the viability at 24 h, 10 µM in data set [4] is 101%.
In the case of `O=C(Nc1cc(Br)ccc1N1CCN(C(=O)c2cccc(Cl)c2)CC1)c1cc2ccccc2o/c1=N\c1ccccc1`, the IC50 at Beta-secretase 1 is more than 10 µM.
Same read-out and setting: in the case of `COc1ccccc1C(=O)N1CCN(c2ccc(Br)cc2NC(=O)c2cc3ccccc3o/c2=N\c2ccccc2)CC1` it was 25.7 µM; in that of `CC(C)(C)OC(=O)N1CCN(c2ccc(Br)cc2NC(=O)c2cc3ccccc3o/c2=N\c2ccccc2)CC1`, 9.81 µM.
For `O=C(Nc1cc(Br)ccc1N1CCN(CCCN2C(=O)c3ccccc3C2=O)CC1)c1cc2ccccc2o/c1=N\c1ccccc1`, the viability at 24 h, 5 µM in data set [1] was 101%. Besides, in data set [2], the inhibition was found to be 44.3%. In addition, inhibition at Beta-secretase 1 was half-maximal at 0.326 µM (IC50).
For `N#Cc1cccc(CN2CCN(c3ccc(Br)cc3NC(=O)c3cc4ccccc4o/c3=N\c3ccccc3)CC2)c1`, the viability at 24 h, 5 µM in data set [1] stood at 91.2%. For the same compound, the inhibition in data set [3] amounted to 51.8%. Besides, the IC50 on Beta-secretase 1 amounted to 0.119 µM. Moreover, the viability at 24 h, 10 µM in data set [4] turned out to be 88.7%.
In the case of `O=C(Nc1cc(Br)ccc1N1CCN(CCCCN2C(=O)c3ccccc3C2=O)CC1)c1cc2ccccc2o/c1=N\c1ccccc1`, at Beta-secretase 1, half-maximal inhibition (IC50) required 0.854 µM.
Still for that read-out and setting: in the case of `O=C(Nc1cc(Br)ccc1N1CCNCC1)c1cc2ccccc2o/c1=N\c1ccccc1` it was 9.27 µM.
On to `COc1ccc(CN2CCN(c3ccc(Br)cc3NC(=O)c3cc4ccccc4o/c3=N\c3ccccc3)CC2)cc1`, for which the viability at 24 h, 5 µM in data set [1] was 101%. For the same compound, in data set [3], the inhibition worked out at 22.9%. The compound also returned an IC50 against Beta-secretase 1 of 0.578 µM. Besides, the viability at 24 h, 10 µM in data set [4] amounted to 98.3%.
For `N=c1oc2ccccc2cc1C(=O)Nc1cc(Br)ccc1N1CCN(Cc2ccccc2)CC1`, the viability at 24 h, 5 µM in data set [1] amounted to 99.7%. The inhibition worked out at 26.4% in data set [2] and 58.3% in data set [3]. At Beta-secretase 1, the midpoint of inhibition, the IC50, lay at 1.22 µM. Besides, in data set [4], the viability at 24 h, 10 µM was determined as 98.9%.
On the same counts, the results for `O=C(Nc1cc(Br)ccc1N1CCN(C(=O)c2ccco2)CC1)c1cc2ccccc2o/c1=N\c1ccccc1` are 93%, 53.1%, 65.8%, 0.741 µM and 95.4%.
Take `CC(C)C[C@H](NC(=O)[C@H](CC(N)=O)NC(=O)[C@@H](NC(=O)[C@@H](N)CCC(=O)O)C(C)C)[C@@H](O)CC(C)C(=O)N[C@@H](C)C(=O)N[C@@H](CCC(=O)O)C(=O)N[C@@H](Cc1ccccc1)C(=O)O` (single isomer, unassigned): in data set [1], the viability at 24 h, 5 µM is less than 70%. For the same compound, the viability at 24 h, 10 µM in data set [4] was less than 70%.
In turn, `COc1cccc2cc(C(=O)Nc3cc(Br)ccc3N3CCN(Cc4ccccc4)CC3)c(=N)oc12` came in with an IC50 at Beta-secretase 1 of more than 10 µM.
Still for that read-out and setting: the value for `COc1ccc(C(=O)N2CCN(c3ccc(Br)cc3NC(=O)c3cc4ccccc4o/c3=N\c3ccccc3)CC2)cc1` was more than 10 µM.
With `O=C(Nc1cc(Br)ccc1N1CCN(CCc2cc3ccccc3[nH]2)CC1)c1cc2ccccc2o/c1=N\c1ccccc1`, the viability at 24 h, 5 µM in data set [1] is 105%. The inhibition amounted to 37.8% in data set [2] and 57.6% in data set [3]. Moreover, half-maximal inhibition against Beta-secretase 1 (IC50) was put at 0.928 µM. The viability at 24 h, 10 µM in data set [4] worked out at 111%.
At Beta-secretase 1, `O=C(Nc1cc(Br)ccc1N1CCN(C(=O)c2cccc([N+](=O)[O-])c2)CC1)c1cc2ccccc2o/c1=N\c1ccccc1` had an IC50 of 26.4 µM.
The same measure, in the same setting: in the case of `N#CCCCN1CCN(c2ccc(Br)cc2NC(=O)c2cc3ccccc3o/c2=N\c2ccccc2)CC1` it was more than 10 µM.

As a reminder, the IC50 is the concentration needed to halve the response being measured. Low readings indicate inhibition by little substance, high ones a need for much substance. For orientation: inhibition means the percentage by which the read-out fell short of the control.
